From ChEMBL document CHEMBL1156144, “Biaryl ethers as novel non-nucleoside reverse transcriptase inhibitors with improved potency against key mutant viruses” (J Med Chem, 2009)

Legend:
[1] = test system: Human immunodeficiency virus; test: Antiviral activity against HIV with reverse transcriptase K103N mutant assessed as inhibition of viral replication; assay type: functional, organism-based; conditions: Human immunodeficiency virus 1
[2] = test system: Human immunodeficiency virus; test: Antiviral activity against HIV with reverse transcriptase G190S mutant assessed as inhibition of viral replication relative to wild type; assay type: functional
[3] = test system: Human immunodeficiency virus; test: Antiviral activity against HIV with reverse transcriptase G190A mutant assessed as inhibition of viral replication; assay type: functional, organism-based; conditions: Human immunodeficiency virus 1
[4] = test system: Human immunodeficiency virus; test: Antiviral activity against HIV with reverse transcriptase K103N/G190A double mutant assessed as inhibition of viral replication; assay type: functional, organism-based; conditions: Human immunodeficiency virus 1
[5] = test system: Human immunodeficiency virus; test: Antiviral activity against HIV with reverse transcriptase Y181C mutant assessed as inhibition of viral replication relative to wild type; assay type: functional
[6] = Inhibition of RNA-dependent DNA polymerase activity of wild type HIV reverse transcriptase assessed as BrdU incorporation by standard ECL assay; design: species or system Human immunodeficiency virus
Summary of the method: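 Purified recombinant wild-type RT polymerase activity was measured using a 500-nt heteropolymeric RNA template and a biotinylated DNA primer. BrdU incorporation was detected with a ruthenylated anti-BrdU antibody by electrochemiluminescence. Ki is the geometric mean of at least two determinations, each within 25% of the mean.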

[7] = test system: Human immunodeficiency virus; test: Antiviral activity against HIV with reverse transcriptase K103N/Y181C/G190A mutant assessed as inhibition of viral replication; assay type: functional, organism-based; conditions: Human immunodeficiency virus 1
[8] = test system: Human immunodeficiency virus; test: Antiviral activity against wild type HIV H9-3B infected in human MT2 cells assessed as inhibition of viral replication measuring p24 level after 3 days in presence of 10% fetal bovine serum; assay type: functional; conditions: Human immunodeficiency virus 1, MT2, Serum; read-out: CIC95
Summary of the method: (§1)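 Multiple-cycle spread assay in MT2 cells with wild-type H9IIIB virus. Cells were infected overnight at moi ≈ 0.01 without compound, washed, then cultured 3 days across varying compound concentrations in RPMI 1640 with 10% FBS or 50% NHS. p24 was measured in supernatants. CIC95 is the lowest concentration inhibiting replication ≥95%, as the geometric mean of ≥2 determinations.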

[9] = test system: Human immunodeficiency virus; test: Antiviral activity against HIV with reverse transcriptase K103N/Y181C double mutant infected in human MT2 cells assessed as inhibition of viral replication measuring p24 level after 3 days in presence of 10% fetal bovine serum; assay type: functional; conditions: Human immunodeficiency virus 1, MT2, Serum, 72 h; read-out: CIC95
Summary of the method: (§2)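 Multiple-cycle replication (Spread) assay in MT2 cells with H9IIIB-background mutant virus. Cells were infected overnight at moi ≈ 0.01 without compound, washed, then cultured 3 days across a range of compound concentrations in medium with 10% FBS. p24 was measured in supernatants. CIC95 is the lowest concentration inhibiting replication by ≥95%, reported as the geometric mean of ≥2 determinations.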

[10] = test system: Human immunodeficiency virus; test: Antiviral activity against HIV with reverse transcriptase L100I mutant assessed as inhibition of viral replication; assay type: functional, organism-based; conditions: Human immunodeficiency virus 1
[11] = test system: Human immunodeficiency virus; test: Antiviral activity against HIV with reverse transcriptase K103N/P225H double mutant assessed as inhibition of viral replication relative to wild type; assay type: functional
[12] = test system: Human immunodeficiency virus; test: Antiviral activity against HIV with reverse transcriptase K101E/Y181C/G190A mutant assessed as inhibition of viral replication relative to wild type; assay type: functional
[13] = test system: Human immunodeficiency virus; test: Antiviral activity against HIV with reverse transcriptase G190S mutant assessed as inhibition of viral replication; assay type: functional, organism-based; conditions: Human immunodeficiency virus 1
[14] = test system: Human immunodeficiency virus; test: Antiviral activity against HIV with reverse transcriptase Y188L mutant assessed as inhibition of viral replication; assay type: functional, organism-based; conditions: Human immunodeficiency virus 1
[15] = test system: Human immunodeficiency virus; test: Antiviral activity against HIV with reverse transcriptase K101E/G190A double mutant assessed as inhibition of viral replication; assay type: functional, organism-based; conditions: Human immunodeficiency virus 1
[16] = test system: Human immunodeficiency virus; test: Antiviral activity against HIV with reverse transcriptase Y181C/G190A double mutant assessed as inhibition of viral replication; assay type: functional, organism-based; conditions: Human immunodeficiency virus 1
[17] = test system: Human immunodeficiency virus; test: Antiviral activity against HIV with reverse transcriptase K103N/Y181C double mutant assessed as inhibition of viral replication relative to wild type; assay type: functional
[18] = test system: Human immunodeficiency virus; test: Antiviral activity against HIV with reverse transcriptase CNDO mutant assessed as inhibition of viral replication; assay type: functional, organism-based; conditions: Human immunodeficiency virus 1
[19] = target: Human immunodeficiency virus type 1 reverse transcriptase (Human immunodeficiency virus 1, UniProt Q72547, K103N); test: Inhibition of RNA-dependent DNA polymerase activity of recombinant HIV reverse transcriptase K103N mutant assessed as BrdU incorporation by standard ECL assay
[20] = test system: Human immunodeficiency virus; test: Antiviral activity against HIV with reverse transcriptase MDRC4 mutant assessed as inhibition of viral replication relative to wild type; assay type: functional
[21] = test system: Human immunodeficiency virus; test: Antiviral activity against HIV with reverse transcriptase Y181C/G190A double mutant assessed as inhibition of viral replication relative to wild type; assay type: functional
[22] = test system: Human immunodeficiency virus; test: Antiviral activity against HIV with reverse transcriptase K103N mutant infected in human MT2 cells assessed as inhibition of viral replication measuring p24 level after 3 days in presence of 10% fetal bovine serum; assay type: functional; conditions: Human immunodeficiency virus 1, MT2, Serum, 72 h; read-out: CIC95; summary of the method: as §2
[23] = test system: Human immunodeficiency virus; test: Antiviral activity against HIV with reverse transcriptase L100I/K103N double mutant assessed as inhibition of viral replication; assay type: functional, organism-based; conditions: Human immunodeficiency virus 1
[24] = test system: Human immunodeficiency virus; test: Antiviral activity against HIV with reverse transcriptase V106A/G190A/F227L mutant assessed as inhibition of viral replication relative to wild type; assay type: functional
[25] = test system: Human immunodeficiency virus; test: Antiviral activity against wild type HIV H9-3B infected in human MT2 cells assessed as inhibition of viral replication measuring p24 level after 3 days in presence of 50% normal human serum; assay type: functional; conditions: Human immunodeficiency virus 1, H9-3B, 72 h, read-out: CIC95; summary of the method: as §1
[26] = test system: Human immunodeficiency virus; test: Antiviral activity against HIV with reverse transcriptase V106A/G190A/F227L mutant assessed as inhibition of viral replication; assay type: functional, organism-based; conditions: Human immunodeficiency virus 1
[27] = test system: Human immunodeficiency virus; test: Antiviral activity against HIV with reverse transcriptase K101E/G190A double mutant assessed as inhibition of viral replication relative to wild type; assay type: functional
[28] = test system: Human immunodeficiency virus; test: Antiviral activity against HIV with reverse transcriptase Y181C mutant assessed as inhibition of viral replication; assay type: functional, organism-based; conditions: Human immunodeficiency virus 1
[29] = test system: Human immunodeficiency virus; test: Antiviral activity against HIV with reverse transcriptase Y181C mutant infected in human MT2 cells assessed as inhibition of viral replication measuring p24 level after 3 days in presence of 10% fetal bovine serum; assay type: functional; conditions: Human immunodeficiency virus 1, MT2, Serum, 72 h; read-out: CIC95; summary of the method: as §2
[30] = test system: Human immunodeficiency virus; test: Antiviral activity against HIV with reverse transcriptase K103N/Y181C double mutant assessed as inhibition of viral replication; assay type: functional, organism-based; conditions: Human immunodeficiency virus 1
[31] = test system: Human immunodeficiency virus; test: Antiviral activity against HIV with reverse transcriptase L100I/K103N double mutant assessed as inhibition of viral replication relative to wild type; assay type: functional
[32] = test system: Human immunodeficiency virus; test: Antiviral activity against HIV with reverse transcriptase K103N/P225H double mutant assessed as inhibition of viral replication; assay type: functional, organism-based; conditions: Human immunodeficiency virus 1
[33] = test system: Human immunodeficiency virus; test: Antiviral activity against HIV with reverse transcriptase CNDO mutant assessed as inhibition of viral replication relative to wild type; assay type: functional
[34] = test system: Human immunodeficiency virus; test: Antiviral activity against HIV with reverse transcriptase G190A mutant assessed as inhibition of viral replication relative to wild type; assay type: functional
[35] = test system: Human immunodeficiency virus; test: Antiviral activity against HIV with reverse transcriptase MDRC4 mutant assessed as inhibition of viral replication; assay type: functional, organism-based; conditions: Human immunodeficiency virus 1
[36] = test system: Human immunodeficiency virus; test: Antiviral activity against HIV with reverse transcriptase Y188L mutant assessed as inhibition of viral replication relative to wild type; assay type: functional
[37] = test system: Human immunodeficiency virus; test: Antiviral activity against HIV with reverse transcriptase K103N/Y181C/G190A mutant assessed as inhibition of viral replication relative to wild type; assay type: functional
[38] = test system: Human immunodeficiency virus; test: Antiviral activity against HIV with reverse transcriptase L100I mutant assessed as inhibition of viral replication relative to wild type; assay type: functional
[39] = test system: Human immunodeficiency virus; test: Antiviral activity against HIV with reverse transcriptase K103N mutant assessed as inhibition of viral replication relative to wild type; assay type: functional
[40] = test system: Human immunodeficiency virus; test: Antiviral activity against HIV with reverse transcriptase K103N/G190A double mutant assessed as inhibition of viral replication relative to wild type; assay type: functional
[41] = test system: Human immunodeficiency virus; test: Antiviral activity against HIV with reverse transcriptase K101E/Y181C/G190A mutant assessed as inhibition of viral replication; assay type: functional, organism-based; conditions: Human immunodeficiency virus 1

## N#Cc1cc(Cl)cc(Oc2cc(OCc3n[nH]c4ncccc34)ccc2Cl)c1
[1]
  IC50: 1.6 nM
[2]
  fold change (FC): 4.36
[3]
  IC50: 1.8 nM
[4]
  IC50: 2.4 nM
[5]
  fold change (FC): 2.82
[6]
  Ki: 0.1 nM
[7]
  IC50: 30.9 nM
[8]
  IC95: 10 nM
[9]
  IC95: 53 nM
[10]
  IC50: 0.7 nM
[11]
  fold change (FC): 3.27
[12]
  fold change (FC): 10.55
[13]
  IC50: 4.8 nM
[14]
  IC50: 616 nM
[15]
  IC50: 2.1 nM
[16]
  IC50: 4.6 nM
[17]
  fold change (FC): 21.45
[18]
  IC50: 1.1 nM
[19]
  Ki: 0.2 nM
[20]
  fold change (FC): 4.64
[21]
  fold change (FC): 4.18
[22]
  IC95: 15 nM
[23]
  IC50: 16.5 nM
[24]
  fold change (FC): >909
[25]
  IC95: 52 nM
[26]
  IC50: > 1000 nM
[27]
  fold change (FC): 1.91
[28]
  IC50: 3.1 nM
[29]
  IC95: 22 nM
[30]
  IC50: 23.6 nM
[31]
  fold change (FC): 15
[32]
  IC50: 3.6 nM
[33]
  fold change (FC): 1
[34]
  fold change (FC): 1.64
[35]
  IC50: 5.1 nM
[36]
  fold change (FC): 560.18
[37]
  fold change (FC): 28.09
[38]
  fold change (FC): 0.64
[39]
  fold change (FC): 1.45
[40]
  fold change (FC): 2.18
[41]
  IC50: 11.6 nM
